# Results from different studies.
# Read-out: cell growth or viability
SMILES,cell line,technique,tested at,time,quantity,value
C[C@]12CC[C@H](O)CC1=CC[C@@H]1[C@@H]2CC[C@]2(C)C(n3cnc4ccccc43)=CC[C@@H]12,CWR22Rv1,MTT,,,GI50,3.8 µM
COc1cc2c(cc1O)CCN(Cc1cc(OC)c(OC)cc1OC)C2,MDA-MB-231,WST-1,,96 h,GI50,4.1 µM
COc1ccc(-c2nc3ccccc3n2Cc2ccccc2)cc1OC,MDA-MB-231,MTT,,,IC50,27.1 µM
CCOC(=O)C(C(C)=O)=C1Sc2nc3ccc(S(=O)(=O)N4CCCC4)cc3nc2S1,MDA-MB-231,MTT,25 µM,24 h,viability,13.8%
COc1cc(C)cc2oc(-c3ccc(N(C)C)cc3)cc(=O)c12,HS27,MTT,,24 h,IC50,141 µM
Fc1ccc(-c2nc3ccccc3[nH]2)cc1,MDA-MB-231,MTT,,48 h,IC50,> 100 µM
COc1ccc(-c2cc(=O)c3c(OC)cc(OC)c(-c4c(OC)cc(OC)c5c(=O)cc(-c6ccc(OC)cc6)oc45)c3o2)cc1,HS27,MTT,,24 h,IC50,> 200 µM
N#CC(C(=O)Nc1cccc(C(F)(F)F)c1)=C1Sc2nc3ccc(S(=O)(=O)N4CCCC4)cc3nc2S1,MDA-MB-231,MTT,50 µM,24 h,viability,18.4%
COc1cc2c(cc1O)CCN(Cc1cccc(OC(F)(F)F)c1)C2,MDA-MB-231,WST-1,,96 h,GI50,> 100 µM
COc1cccc(-c2nc3ccccc3[nH]2)c1,MDA-MB-231,MTT,,48 h,IC50,25.5 µM
Cc1cc2c(cc1N1C(=O)c3cccc4c(CCCO)ccc(c34)C1=O)n(C)c(=O)n2C (racemic),NCI-H526,resazurin,,,GI50,6.86 µM
Cc1ccc2nc(-c3ccccc3O)[nH]c2c1,MDA-MB-231,MTT,,48 h,IC50,31.9 µM
Oc1ccc(Nc2nc(-c3ccc(Cl)cc3)cs2)cc1,FF2441,MTS,,72 h,IC50,> 100 µM
COc1cc(C)cc2oc(-c3ccccc3Br)cc(=O)c12,HS27,MTT,,24 h,IC50,130 µM
Cc1ccc2nc(-c3ccc(Cl)cc3Cl)[nH]c2c1,MDA-MB-231,MTT,,48 h,IC50,27.5 µM
COc1cc(C)c(-c2c(C)cc(OC)c3c(=O)cc(-c4cccc(Br)c4)oc23)c2oc(-c3cccc(Br)c3)cc(=O)c12,HS27,MTT,,24 h,IC50,> 200 µM
COc1cc2c(cc1O)CCN(Cc1cccc(O)c1)C2,MDA-MB-231,WST-1,,96 h,GI50,> 100 µM
Oc1cccc(-c2nc3ccccc3[nH]2)c1,MDA-MB-231,MTT,,48 h,IC50,> 100 µM
COC(=O)CN=c1scc(-c2ccccc2)n1-c1ccccc1[N+](=O)[O-],SiHa,MTT,,,IC50,6.78 µM
COc1cc(OC)c2c(=O)cc(-c3ccc(C(F)(F)F)cc3)oc2c1,HS27,MTT,,24 h,IC50,> 200 µM
COc1cc2c(cc1O)CCN(Cc1ccc(OC)c(OC)c1OC)C2,MDA-MB-231,WST-1,,96 h,GI50,> 100 µM
